From ChEMBL document CHEMBL1806410, “Design and synthesis of pyridine-substituted itraconazole analogues with improved antifungal activities, water solubility and bioavailability” (Bioorg Med Chem Lett, 2011)
≈ marks a conversion by molar mass, not a printed value.

Experiments:
Candida parapsilosis [1] = assay: Antifungal activity against Candida parapsilosis JLC 30275 by broth microdilution method; type: functional; settings: Lodderomyces parapsilosis
Outline: (§1)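 MICs were determined by broth microdilution following NCCLS guidelines (M38-P for filamentous fungi). The panel covered four yeast species and two Aspergillus species, with two strains per species. Itraconazole served as positive control.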

[2] = Clearance in rat at 10 mg/kg, iv administered as single dose; type: ADME, organism-based; set-up: dose 10 mg/kg, route intravenous; settings: in vivo
Outline: (§2)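 Rats received a single dose of compound, either oral (10 mg/kg) or intravenous (10, 5 or 2.5 mg/kg). Plasma levels were followed, and the reported parameters were Cmax, Tmax, AUC0–t, half-life, clearance and bioavailability (F).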

Aspergillus fumigatus [3] = assay: Antifungal activity against Aspergillus fumigatus JLC 30883 by broth microdilution method; type: functional; outline: as §1
[4] = AUC (0 to t) in rat at 10 mg/kg, iv administered as single dose; type: ADME, organism-based; set-up: dose 10 mg/kg, route intravenous; settings: plasma; outline: as §2
Pichia kudriavzevii [5] = assay: Antifungal activity against Candida krusei JLC 30386 by broth microdilution method; type: functional; outline: as §1
[6] = Solubility of the compound in water at pH 1.2; type: physicochemical; settings: water, read-out: solubility
Candida albicans [7] = assay: Antifungal activity against Candida albicans JLC 30364 by broth microdilution method; type: functional; outline: as §1
Aspergillus flavus [8] = assay: Antifungal activity against Aspergillus flavus JLC 40437 by broth microdilution method; type: functional; outline: as §1
[9] = Solubility of the compound in water at pH 7.4; type: physicochemical; settings: buffer, BLD = below limit of detection
Cryptococcus neoformans [10] = assay: Antifungal activity against Cryptococcus neoformans JLC 50123 by broth microdilution method; type: functional; outline: as §1
Pichia kudriavzevii [11] = assay: Antifungal activity against Candida krusei JLC 30366 by broth microdilution method; type: functional; outline: as §1
[12] = Half life in rat at 10 mg/kg, po administered as single dose; type: ADME, organism-based; set-up: dose 10 mg/kg, route oral; settings: in vivo; outline: as §2
Candida parapsilosis [13] = assay: Antifungal activity against Candida parapsilosis JLC 30365 by broth microdilution method; type: functional; settings: Lodderomyces parapsilosis; outline: as §1
[14] = Oral bioavailability in rat at 10 mg/kg, administered as single dose; type: ADME, organism-based; settings: in vivo; outline: as §2
Candida albicans [15] = assay: Antifungal activity against Candida albicans JLC 31374 by broth microdilution method; type: functional; outline: as §1
[16] = Half life in rat at 10 mg/kg, iv administered as single dose; type: ADME, organism-based; set-up: dose 10 mg/kg, route intravenous; settings: in vivo; outline: as §2
Aspergillus fumigatus [17] = assay: Antifungal activity against Aspergillus fumigatus JLC 30506 by broth microdilution method; type: functional; outline: as §1
Aspergillus flavus [18] = assay: Antifungal activity against Aspergillus flavus JLC 30784 by broth microdilution method; type: functional; outline: as §1
[19] = AUC (0 to t) in rat at 10 mg/kg, po administered as single dose; type: ADME, organism-based; set-up: dose 10 mg/kg, route oral; settings: plasma; outline: as §2
[20] = Tmax in rat at 10 mg/kg, po administered as single dose; type: ADME, organism-based; set-up: dose 10 mg/kg, route oral; settings: in vivo; outline: as §2
Cryptococcus neoformans [21] = assay: Antifungal activity against Cryptococcus neoformans JLC 50122 by broth microdilution method; type: functional; outline: as §1
[22] = Cmax in rat at 10 mg/kg, po administered as single dose; type: ADME, organism-based; set-up: dose 10 mg/kg, route oral; settings: in vivo; outline: as §2
[23] = Half life in rat at 5 mg/kg, iv administered as single dose; type: ADME, organism-based; set-up: dose 5 mg/kg, route intravenous; settings: in vivo; outline: as §2
[24] = AUC (0 to t) in rat at 5 mg/kg, iv administered as single dose; type: ADME, organism-based; set-up: dose 5 mg/kg, route intravenous; settings: plasma; outline: as §2
[25] = Clearance in rat at 5 mg/kg, iv administered as single dose; type: ADME, organism-based; set-up: dose 5 mg/kg, route intravenous; settings: in vivo; outline: as §2

Row | MIC (Candida parapsilosis [1]) [mg/L] | MIC (Aspergillus fumigatus [3]) [mg/L] | MIC (Pichia kudriavzevii [5]) [mg/L] | solubility [6] [mg/mL] | MIC (Candida albicans [7]) [mg/L] | MIC (Aspergillus flavus [8]) [mg/L] | MIC (Cryptococcus neoformans [10]) [mg/L] | MIC (Pichia kudriavzevii [11]) [mg/L] | half-life [12] [h] | MIC (Candida parapsilosis [13]) [mg/L] | bioavailability [14] [%] | MIC (Candida albicans [15]) [mg/L] | MIC (Aspergillus fumigatus [17]) [mg/L] | MIC (Aspergillus flavus [18]) [mg/L] | AUC(0-t) [19] [µg·h/mL] | Tmax [20] [h] | MIC (Cryptococcus neoformans [21]) [mg/L] | Cmax [22] [µg/mL] | SMILES | also measured
1 | 0.125 (≈ 0.189 µM) | 0.25 (≈ 0.379 µM) | 0.0625 (≈ 0.0947 µM) | 1.68 (≈ 2550 µM) | 0.0075 (≈ 0.0114 µM) | 0.125 (≈ 0.189 µM) | 0.25 (≈ 0.379 µM) | 0.0625 (≈ 0.0947 µM) | 1.26 | 0.125 (≈ 0.189 µM) | 35 | 0.0075 (≈ 0.0114 µM) | 0.25 (≈ 0.379 µM) | 0.125 (≈ 0.189 µM) | 2.71 | 1.88 | 0.25 (≈ 0.379 µM) | 0.712 | CC(C)n1ncn(-c2ccc(N3CCN(c4ccc(OC[C@H]5CO[C@](Cn6cncn6)(c6ccc(F)cc6F)O5)cc4)CC3)nc2)c1=O | clearance [2]: 1.27 L/h/kg; AUC(0-t) [4]: 7.73 µg·h/mL; solubility [9]: BLD; half-life [16]: 4.18 h
2 | 0.125 (≈ 0.186 µM) | 0.25 (≈ 0.371 µM) | 0.0625 (≈ 0.0928 µM) | 2.33 (≈ 3460 µM) | 0.03 (≈ 0.0445 µM) | 0.0625 (≈ 0.0928 µM) | 0.5 (≈ 0.742 µM) | 0.0625 (≈ 0.0928 µM) | 2.18 | 0.125 (≈ 0.186 µM) | 21.7 | 0.03 (≈ 0.0445 µM) | 0.25 (≈ 0.371 µM) | 0.0625 (≈ 0.0928 µM) | 1.61 | 2 | 0.5 (≈ 0.742 µM) | 0.392 | CC(C)Cn1ncn(-c2ccc(N3CCN(c4ccc(OC[C@H]5CO[C@](Cn6cncn6)(c6ccc(F)cc6F)O5)cc4)CC3)nc2)c1=O | half-life [23]: 1.43 h; AUC(0-t) [24]: 3.71 µg·h/mL; clearance [25]: 1.41 L/h/kg
3 | 0.25 (≈ 0.379 µM) | 0.125 (≈ 0.189 µM) | 0.0625 (≈ 0.0947 µM) | 0.32 (≈ 485 µM) | 0.0075 (≈ 0.0114 µM) | 0.125 (≈ 0.189 µM) | 0.25 (≈ 0.379 µM) | 0.0625 (≈ 0.0947 µM) | 3.45 | 0.25 (≈ 0.379 µM) | – | 0.0075 (≈ 0.0114 µM) | 0.125 (≈ 0.189 µM) | 0.125 (≈ 0.189 µM) | 1.22 | 3 | 0.25 (≈ 0.379 µM) | 0.159 | CC(C)n1ncn(-c2ccc(N3CCN(c4ccc(OC[C@H]5CO[C@](Cn6cncn6)(c6ccc(F)cc6F)O5)cc4)CC3)cn2)c1=O | –
4 | 0.5 (≈ 0.727 µM) | 0.5 (≈ 0.727 µM) | 0.125 (≈ 0.182 µM) | – | 0.0625 (≈ 0.0909 µM) | 0.0625 (≈ 0.0909 µM) | 0.125 (≈ 0.182 µM) | 0.125 (≈ 0.182 µM) | – | 0.5 (≈ 0.727 µM) | – | 0.0625 (≈ 0.0909 µM) | 0.5 (≈ 0.727 µM) | 0.0625 (≈ 0.0909 µM) | – | – | 0.125 (≈ 0.182 µM) | – | CCC(CC)n1ncn(-c2ccc(N3CCN(c4ccc(OC[C@H]5CO[C@](Cn6cncn6)(c6ccc(F)cc6F)O5)cc4)CC3)cn2)c1=O | –
